Activity calls are given as the source filed them. The calls are words filed in the database; no cut-off is given here.
Columns and labels:
Type in all cases: functional
[1] = Antioxidant activity assessed as ABTS+ free radical scavenging activity by TEAC assay
Summary of the method: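 TEAC assay measures reduction of the ABTS radical cation, with results expressed as Trolox equivalents. Data are mean ± SD of three series run in triplicate, with Student–Newman–Keuls post-hoc ANOVA (p<0.05).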

[2] = tested on: Radical scavenging activity; assay: Antioxidant activity assessed as DPPH free radical scavenging activity
[3] = Antioxidant activity assessed as ferric ion reducing power by FRAP method
Summary of the method: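 FRAP assay adapted for lipophilic antioxidants: Fe3+–TPTZ complex reduction in 300 mM acetate buffer, pH 3.6, at a 1:500 molar ratio of test compound to ferric ions. Data are mean ± SD of three series run in triplicate, with Student–Newman–Keuls post-hoc ANOVA (p<0.05).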

[4] = Antioxidant activity assessed as nitration product at 1:1 compound to phenol concentration
Summary of the method: (§1)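 FeCl3 used as oxidant at 10:1 and 100:1 molar ratios to test compound, with phenolic substrate at 1:1 to compound (FeCl3/compound/phenolic 10:1:1 or 100:1:1), in 50:50 v/v H2O/EtOH. Percent conversion to nitration product determined. Means of triplicate experiments.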

[5] = Antioxidant activity assessed as reduction in copper-mediated ascorbic acid oxidation at 100 uM preincubated for 10 mins measured for every 2 mins upto 2 hrs by UV spectrophotometrya; design: scale not given: the % may be the effect or the level left
Summary of the method: (§2)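 Test compound suspension combined with Chelex-treated water containing 2 µM Cu+. Plate pre-incubated 10 min at 37 °C, then ascorbate added (from a 2 mM stock, pH 7) to a starting 200 µM. A265 read every 2 min for 2 h at 37 °C to obtain the initial depletion rate. Ethanol vehicle served as baseline and DTPA as chelator control. Triplicate.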

[6] = Antioxidant activity assessed as reduction in copper-mediated ascorbic acid oxidation preincubated for 10 mins measured for every 2 mins upto 2 hrs by UV spectrophotometry; summary of the method: as §2
[7] = tested on: Radical scavenging activity; assay: Antioxidant activity assessed as rate constant for DPPH free radical scavenging activity by stopped flow spectroscopy
Summary of the method: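 Stopped-flow rapid mixing with diode-array photometer detection. Antioxidant stocks (ca. 2 mM) and DPPH (200 µM) prepared in ethanol; DPPH (200 µM) in acetonitrile also used. Starting antioxidant concentration after mixing is half the stock. Second-order rate constant derived from the kinetics.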

[8] = Antioxidant activity assessed as formation of DPPH breakdown product at 0.5 mM incubated for 20 mins by HPLC
Summary of the method: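 Aerobic DPPH (0.5 mM) mixed with test compound (0.5 mM) and incubated 20 min at room temperature. Reaction products analysed by HPLC, taking the peak area of the product eluting at 4 min. Mean ± SD of five experiments.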

[9] = Antioxidant activity assessed as nitration product using MeOC6H3(Me)2-(2,6) as substrate at FeCl3 to compound to phenol concentration 100:1:1; summary of the method: as §1
[10] = Antioxidant activity assessed as nitration product using PhOH as substrate at FeCl3 to compound to phenol concentration 10:1:1; summary of the method: as §1
[11] = Antioxidant activity assessed as nitration product using PhOMe as substrate at FeCl3 to compound to phenol concentration 10:1:1; summary of the method: as §1
[12] = Antioxidant activity assessed as nitration product at 1:1 compound to salicylic acid concentration; summary of the method: as §1
[13] = Antioxidant activity assessed as nitration product using HOC6H3(Me)2-(2,6) as substrate at FeCl3 to compound to phenol concentration 10:1:1; summary of the method: as §1
[14] = Antioxidant activity assessed as nitration product using PhOMe as substrate at FeCl3 to compound to phenol concentration 100:1:1; summary of the method: as §1
[15] = Antioxidant activity assessed as nitration product using PhOH as substrate at FeCl3 to compound to phenol concentration 100:1:1; summary of the method: as §1
[16] = Antioxidant activity assessed as nitration product using HOC6H3(t-Bu)2-(2,6) as substrate at FeCl3 to compound to phenol concentration 100:1:1; summary of the method: as §1
[17] = Antioxidant activity assessed as nitration product using HOC6H3(Me)2-(2,6) as substrate at FeCl3 to compound to phenol concentration 100:1:1; summary of the method: as §1
[18] = Antioxidant activity assessed as nitration product using HOC6H3(t-Bu)2-(2,6) as substrate at FeCl3 to compound to phenol concentration 10:1:1; summary of the method: as §1
[19] = Antioxidant activity assessed as nitration product using MeOC6H3(Me)2-(2,6) as substrate at FeCl3 to compound to phenol concentration 10:1:1; summary of the method: as §1

SMILES: Cc1cc(O)cc2c1O[C@](C)(CCC[C@H](C)CCC[C@H](C)CCCC(C)C)CC2
- Activity [1]: Active
- Activity [2]: Active
- Activity [3]: Active

SMILES: CC(C)=CCC/C(C)=C/CC/C(C)=C/CC[C@]1(C)CCc2cc(N)c(C)c(C)c2O1
- Activity [1]: Active
- Activity [2]: Active
- Activity [3]: Active

SMILES: Cc1c(O)cc2c(c1C)O[C@](C)(CCC[C@H](C)CCC[C@H](C)CCCC(C)C)CC2
- Activity [1]: Active
- Activity [2]: Active
- Activity [3]: Active
- Activity [4]: 13%

SMILES: Cc1c(O)cc2c(c1C)OC(C)(CCC(=O)O)CC2 (racemic)
- Activity [1]: Active
- Activity [2]: Active
- Activity [3]: Active

SMILES: Cc1c(C)c2c(c(C)c1O)CC[C@@](C)(CCCC(C)CCCC(C)CCCC(C)C(=O)O)O2 (mixture of isomers)
- Activity [1]: Active
- Activity [2]: Active
- Activity [3]: Active

SMILES: CC(C)=CCC/C(C)=C/CC/C(C)=C/CC[C@]1(C)CCc2c(C)c(N)c(C)c(C)c2O1
- Activity [1]: Active
- Activity [2]: Active
- Activity [3]: Active

SMILES: Cc1cc(N)cc2c1O[C@](C)(CCC[C@H](C)CCC[C@H](C)CCCC(C)C)CC2
- Activity [1]: Active
- Activity [5]: 44.7%
- Activity [6]: Dose-dependent effect
- Activity [2]: Active
- Activity [3]: Active

SMILES: CC(C)=CCC/C(C)=C/CC/C(C)=C/CC[C@]1(C)CCc2cc(O)c(C)c(C)c2O1
- Activity [1]: Active
- Activity [2]: Active
- Activity [3]: Active

SMILES: Cc1cc(O)cc2c1OC(C)(CCC(=O)O)CC2 (racemic)
- Activity [1]: Active
- Activity [2]: Active
- Activity [3]: Active

SMILES: Cc1c(N)cc2c(c1C)O[C@](C)(CCC[C@H](C)CCC[C@H](C)CCCC(C)C)CC2
- Activity [1]: Active
- Activity [5]: 35%
- Activity [6]: Dose-dependent effect
- Activity [2]: Active
- Activity [3]: Active

SMILES: Cc1c(O)cc2c(c1C)OC(C)(C)CC2
- Activity [4]: 3%

SMILES: Cc1c(C)c2c(c(C)c1O)CCC(C)(CCC(=O)O)O2 (racemic)
- Activity [1]: Active
- Activity [2]: Active
- Activity [3]: Active

SMILES: CC(C)=CCC/C(C)=C/CC/C(C)=C/CC[C@]1(C)CCc2cc(O)cc(C)c2O1
- Activity [1]: Active
- Activity [2]: Active
- Activity [3]: Active

SMILES: CC(C)=CCC/C(C)=C/CC/C(C)=C/CC[C@]1(C)CCc2cc(N)cc(C)c2O1
- Activity [1]: Active
- Activity [2]: Active
- Activity [3]: Active

SMILES: Cc1c(C)c2c(c(C)c1O)CC[C@@](C)(CCC[C@H](C)CCC[C@H](C)CCCC(C)C)O2
- Activity [7]: 280 L/mol/s
- Activity [1]: Active
- Activity [8]: inactive
- Activity [2]: Active
- Activity [3]: Active

SMILES: CC(C)=CCC/C(C)=C/CC/C(C)=C/CC[C@]1(C)CCc2c(C)c(O)c(C)c(C)c2O1
- Activity [1]: Active
- Activity [2]: Active
- Activity [3]: Active

SMILES: Cc1c(C)c2c(c(C)c1N)CC[C@@](C)(CCC[C@H](C)CCC[C@H](C)CCCC(C)C)O2
- Activity [9]: inactive
- Activity [7]: 4290 L/mol/s
- Activity [10]: 12%
- Activity [11]: 0%
- Activity [1]: Active
- Activity [12]: 8%
- Activity [13]: 4%
- Activity [5]: 19.5%
- Activity [6]: Dose-dependent effect
- Activity [8]: Active
- Activity [14]: 2%
- Activity [15]: 26%
- Activity [2]: Active
- Activity [3]: Active
- Activity [16]: 0.4%
- Activity [17]: 9%
- Activity [18]: 0.2%
- Activity [19]: 0%
